The list is not random: actives were taken first. Their share in the collection is about 10%.
WT yeast gro inh = growth inhibition of WT yeast, mitochondrial fusion screen | AID 1362 | mitochondrial fusion phenotypic screen, WT strain | actives 2.1% (n = 190,000) | inhibition, % at 10 µM; in the data active means inhibition above about 58%; tested in S. cerevisiae
PMI act = activators of human phosphomannose isomerase. P34949. purified human PMI, coupled resazurin fluorescence, 20 min; hits give high values; 1 = vehicle control, 0 substrate-free wells. activation factor at 20 µM. actives 0.005% (n = 190,000). AID 1214;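 active means activation factor of 2 or more at 20 µM, relative to plate controls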
Target sequence (P34949 whole entry, looked up): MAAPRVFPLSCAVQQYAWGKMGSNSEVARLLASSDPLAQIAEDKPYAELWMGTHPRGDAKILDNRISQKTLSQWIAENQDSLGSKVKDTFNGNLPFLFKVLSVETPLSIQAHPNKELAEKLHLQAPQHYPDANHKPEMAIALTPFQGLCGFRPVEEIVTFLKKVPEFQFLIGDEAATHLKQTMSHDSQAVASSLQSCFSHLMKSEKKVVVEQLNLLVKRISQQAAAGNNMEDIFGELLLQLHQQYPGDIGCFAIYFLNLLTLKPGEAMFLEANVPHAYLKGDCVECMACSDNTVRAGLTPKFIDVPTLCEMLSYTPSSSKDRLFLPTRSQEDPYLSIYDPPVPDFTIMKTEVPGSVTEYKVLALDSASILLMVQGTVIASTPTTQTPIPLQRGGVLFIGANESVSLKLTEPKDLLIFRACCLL
Diaph act CS = diaphorase activation or chemical reduction counter-screen; Diaphorase/resazurin coupled assay, resorufin fluorescence, 16 min; hits give high values; 1 = vehicle wells, 0 = NADH-free wells; activation factor at 20 µM; actives 0.005% (n = 190,000);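 active means diaphorase activity raised at least twofold by the compound at 20 µM; inactive means activation factor below 2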
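Assay system: bacterial diaphorase enzyme (C. kluyveri) / Input: enzyme 0.07 U/mL final / Medium: 50 mM HEPES pH 7.4 with 4.542 mM MgCl2, 0.005% Tween 20 / Doses: single compound dose of 20 µM, 1% DMSO final / Incubation: 16 min enzyme reaction, ambient temperature / Signal: fluorescence, excitation 544 nm and emission 590 nm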
Lmaj promast = reduces viability of Leishmania major promastigotes | resazurin fluorescence viability | inhibition, % at 10 µM | actives 9% (n = 200,000); in the data active means inhibition above about 50%;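 further: promastigotes grown with compound for 44 hours at 28 °C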
PMI act hi M6P = PMI (human) activation, high substrate | coupled PMI enzyme assay, resazurin fluorescence, 20 min; hits give high values; 1 = untreated enzyme, 0 = substrate-free blank | activation factor at 20 µM | actives 0.34% (n = 190,000);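 active means activation factor of 2 or more at 20 µM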
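assay system = human phosphomannose isomerase with PGI, G6PDH, diaphorase coupling enzymes | quantity = 15 ng/mL PMI | incubation = enzyme reaction with compound 20 min at room temperature | medium = HEPES pH 7.4 buffer with MgCl2 and Tween-20 | compound dosing = one concentration, 20 µM, in 1% DMSO | measured by = Diaphorase-driven resazurin-to-resorufin fluorescence, excitation 544, emission 590 nm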
Each line names hits and unclear results; the compound was inactive in the other large screens.

NS(=O)(=O)c1ccc(NC(=S)NCC2CCCO2)cc1 (stereo not drawn)	Lmaj promast 55
CCCCN1C(=O)C2Cc3c([nH]c4ccccc34)CN2C1=S (stereo not drawn)	none
N#C/C(=C\C=C\c1ccccc1[N+](=O)[O-])C(=O)NC1CCCCC1	Lmaj promast 91
Oc1c(N=NC(=S)Nc2ccccc2F)c2ccccc2n1Cc1cccc(Cl)c1	Lmaj promast 83
COc1ccc(C)cc1S(=O)(=O)N(CC(=O)Nc1cccc([N+](=O)[O-])c1)c1ccccc1	Lmaj promast 56
O=C(CNCc1ccccc1Cl)Nc1ccccc1N1CCCCC1	WT yeast gro inh 80
Cc1ccccc1C(=O)Oc1cc(N)n(S(=O)(=O)c2ccccc2)n1	none
CSCCC(NS(=O)(=O)c1ccccc1F)C(=O)OCc1ccccc1Cl (stereo not drawn)	Lmaj promast 75
FC(F)(F)c1cccc(Cc2noc(CN3CCCC3)n2)c1	none
O=C(NCc1ccco1)c1cccnc1-c1nc2ccccc2s1	WT yeast gro inh 64
Cc1c(/C=N/Nc2ccc(F)cc2)c(O)n(C)c(=O)c1C#N	Lmaj promast 60
Fc1ccccc1N1CC(c2ccccc2)C(c2cccs2)=N1 (stereo not drawn)	none
O=C(CSc1nc2ccccc2c(=O)n1-c1ccccc1)c1c[nH]c2ccccc12	Lmaj promast 51.4
C[N+]1(CC(=O)OC2CCCCCCCCCCC2)CCCC1	Lmaj promast 100.1
O=C(c1ccc(S(=O)(=O)N2CCOCC2)cc1)N(c1cccc(Cl)c1)C1C=CS(=O)(=O)C1 (stereo not drawn)	none
CC(C1CC2CCC1C2)n1c(-c2ccco2)n[nH]c1=S (stereo not drawn)	WT yeast gro inh 72
CC(C)=CCCC(C)CN1CCC(N2CCC(C(=O)NC(C)C)CC2)CC1 (stereo not drawn)	Lmaj promast 83.5
O=C(Nc1cnccn1)Nc1cccc(Cl)c1Cl	none
O=C(O)CCC(=O)N(Cc1cccnc1)Cc1cccc(F)c1	none
CN1N=C(c2ccc(F)c(F)c2)CSC1=NCc1ccccc1	WT yeast gro inh 69
CCc1[nH]nc2c1C(c1ccc(Br)s1)C(C#N)=C(N)O2 (stereo not drawn)	Lmaj promast 100
Oc1ccc(/C=N/N2CCN(C3c4ccccc4-c4ccccc43)CC2)c(O)c1	WT yeast gro inh 98
CNCc1ccccc1Sc1cccc2ccccc12	Lmaj promast 79
O=[N+]([O-])c1ccn(-c2nc(-c3ccccc3)cc(C(F)(F)F)n2)n1	Lmaj promast 79.2
O=C(CSc1nnc(SCc2ccc(Cl)cc2)s1)N/N=C/c1c(Cl)cccc1Cl	none
COc1ccccc1N(C)S(=O)(=O)c1ccc(C(=O)OCC(=O)Nc2ccccc2F)cc1	none
Cc1ccc(NC(=S)Nc2cccc3cnccc23)cc1	none
CCCN(CCC)CCNC(=O)c1cc2c(=O)n(C)c3ccccc3c2n1C	none
CN(CCOc1ccccc1)S(=O)(=O)c1ccc2oc3ccccc3c2c1	Lmaj promast 55
Cc1ccc(NC(=O)CCC(=O)NNC(=O)c2ccccc2[N+](=O)[O-])c(C)c1	none
CSc1nncn1/N=C/c1ccc([N+](=O)[O-])cc1	none
CCOC(=O)Cc1csc(NS(=O)(=O)c2ccc(Cl)cc2)n1	Lmaj promast 50
CCCCC(c1nnnn1CC1CCCO1)N1CCN(c2cccc(C)c2C)CC1 (stereo not drawn)	Lmaj promast 56
Cn1c(=O)c(C(=O)COC(=O)c2cc(-c3ccccc3)nc3ccccc23)c(N)n(Cc2ccccc2)c1=O	Lmaj promast 100.1
COc1ccc(Nc2ncnc3scc(-c4ccc(OC)cc4)c23)cc1	WT yeast gro inh 72, Lmaj promast 88
Cc1cc(C)c(Nc2cc(S(=O)(=O)O)c(N)c3c2C(=O)c2ccccc2C3=O)c(C)c1	none
CC(C)OC(=O)c1ccc(NC(=O)c2ccco2)cc1	Lmaj promast 56
CC(C)c1cc(NCC2CCCO2)n2c(nc3ccccc32)c1C#N (stereo not drawn)	Lmaj promast 56.7
CN(CCCNC(=O)CSc1cc(=O)n(C)c2cc(Cl)ccc12)Cc1ccccc1	none
c1ccc(-c2csc3ncnc(NCC4COc5ccccc5O4)c23)cc1 (stereo not drawn)	WT yeast gro inh 72
COc1cc(/C=C/C(=O)c2cccc([N+](=O)[O-])c2)cc(OC)c1OC	Lmaj promast 100.4
FC(F)(F)c1cc(-c2ccccc2)nc(NC2CCCC2)n1	WT yeast gro inh 86.0
COc1cc(/C=N/NC(=O)c2cn(-c3cccc(C)n3)cn2)ccc1O	Lmaj promast 98
O=C(NCCc1ccccc1)C1CCC(CNc2nc(=S)[nH]c3ccccc23)CC1 (stereo not drawn)	none
CCOC(=O)c1c(NC(=O)COc2cccc3c2CCN(C)C3=O)sc2c1CCC2	Lmaj promast 80
O=C(COC(=O)c1ccc(S(=O)(=O)Nc2ccccc2)cc1)NCCC1=CCCCC1	none
CCCN(CCC)CCCNc1ccc2nnc(-c3ccc(F)cc3)n2n1	Lmaj promast 59
Nc1nnc(-c2cc3c(ccc4ccccc43)oc2=O)s1	Lmaj promast 80.5
Cc1cc(C(=O)C(=O)N(C)C)c(C)n1-c1ccc([N+](=O)[O-])cc1	none
Cc1ccc2c(c1)N(C(=O)c1ccco1)C(C)(C)c1ssc(=S)c1-2	Lmaj promast 98
CC1CCN(C2CC(=O)N(c3ccccc3)C2=O)CC1 (stereo not drawn)	none
CN(CC(=O)Nc1ccc(Cl)c(Cl)c1)Cc1nnc(-c2ccc(F)cc2)o1	none
CC(C)c1ccccc1-n1c(SCc2cc(=O)oc3ccc4ccccc4c23)nnc1-c1cccnc1	Lmaj promast 54.3
COc1ccc(CN2CCN(CC(O)Cn3c4ccccc4c4ccccc43)CC2)cc1 (stereo not drawn)	Lmaj promast 99
Cc1ccsc1C(C(=O)NC(C)(C)C)N(C(=O)c1csnn1)c1ccccc1 (stereo not drawn)	none
COc1ccc(Br)cc1/C=N/NC(=O)c1ccco1	none
Cc1cccc(C)c1OC(=O)C(c1ccccc1)c1ccccc1	Lmaj promast 88.5
O=C(NC(=S)Nc1ccccc1N1CCCC1)c1ccc(F)cc1	none
COc1ccc(COc2cc(-c3cccc(OC)c3)nc3ccc(NC(=O)c4ccc(Cl)cc4)cc23)cc1	none
CCC(=O)N1CCc2cc(S(=O)(=O)CCC(=O)Nc3cccc(C)n3)ccc21	Lmaj promast 56
Cc1cccc(N(C(=O)CNC(=O)c2ccco2)C(C(=O)NCC2CCCO2)c2ccccc2)c1 (stereo not drawn)	none
CCOc1cc(C)nc(NCc2ccccc2)n1	Lmaj promast 64.7
CC(C)=CCCC(C)N(C=O)C(C)CCC=C(C)C (stereo not drawn)	none (no result: WT yeast gro inh, PMI act, Diaph act CS, PMI act hi M6P)
CCn1c(CNc2nc3ccccc3n2C(C)C)nc2ccccc21	Lmaj promast 100
CCOC(=O)C1CC(c2ccc(Cl)cc2)=NNC1=O (stereo not drawn)	none
